Converted amounts (≈) assume the structure as drawn. The source made the active and inactive calls. No cut-off for these calls is given here.
What was measured:
Escherichia coli [1] = assay: Antimicrobial activity against Escherichia coli KCTC 1682 incubated for 18 to 20 hrs by broth microdilution assay; format: functional; conditions: read-out: MIC100
Method in brief: (§1)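 Broth microdilution in 1% peptone. Inoculum was 2 × 10⁶ CFU/mL mixed 1:1 with serial 2-fold peptide dilutions and incubated 18–20 h at 37 °C. Growth was read as absorbance at 600 nm; MIC is the lowest peptide concentration giving 100% growth inhibition.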

Staphylococcus aureus [2] = assay: Antimicrobial activity against Staphylococcus aureus KCTC 1621 incubated for 18 to 20 hrs by broth microdilution assay; format: functional; conditions: read-out: MIC100; method in brief: as §1
Pseudomonas aeruginosa [3] = assay: Potency index, ratio of LL-37 MIC100 to compound MIC100 for Pseudomonas aeruginosa KCTC 1637; format: functional
[4] = Therapeutic index, ratio of MHC for sheep RBC to MIC for Staphylococcus epidermidis KCTC 1917
NIH3T3 = assay: Cytotoxicity against mouse NIH/3T3 cells up to 64 ug/mL after 2 days by MTT assay; format: cell-based; conditions: nih3t3, 48 h
Method in brief: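 Cells in DMEM with 10% FBS seeded at 2×10^4 cells/well and incubated 24 h at 37 °C, 5% CO₂. Serial 2-fold peptide dilutions were added for 2 days, then MTT for 4 h. Formazan was dissolved in 20% SDS/0.01 M HCl and read at 570 nm. Survival is expressed as a percentage of untreated cells.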

Staphylococcus aureus [5] = assay: Antibacterial activity against methicillin resistant Staphylococcus aureus CCARM 3089 after 18 to 20 hrs by broth microdilution assay; format: functional; conditions: read-out: MIC100
Method in brief: (§2)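 Broth microdilution in 1% peptone: bacteria at 2 × 10⁶ CFU/mL mixed 1:1 with serial 2-fold peptide dilutions, 18-20 h at 37 °C; growth read as absorbance at 600 nm. MIC taken as lowest concentration giving 100% growth inhibition.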

Pseudomonas aeruginosa [6] = assay: Antibacterial activity against multidrug-resistant Pseudomonas aeruginosa CCARM 2109 after 18 to 20 hrs by broth microdilution assay; format: functional; conditions: read-out: MIC100; method in brief: as §2
Enterococcus faecium [7] = assay: Antibacterial activity against vancomycin-resistant Enterococcus faecium ATCC 51559 after 18 to 20 hrs by broth microdilution assay; format: functional; conditions: read-out: MIC100; method in brief: as §2
Enterococcus faecium [8] = assay: Potency index, ratio of melittin MIC100 to compound MIC100 for vancomycin-resistant Enterococcus faecium ATCC 51559; format: functional
Escherichia coli [9] = assay: Antimicrobial activity against Escherichia coli KCTC 1682 in presence of NaCl; format: functional
Method in brief: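 MIC in LB medium with added 150 mM NaCl, 1 mM MgCl₂ or 2.5 mM CaCl₂. Inoculum of 2 × 10⁶ CFU/mL with peptide. Otherwise as the broth microdilution MIC assay; MIC is the lowest concentration giving 100% growth inhibition.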

Staphylococcus aureus [10] = assay: Antimicrobial activity against Staphylococcus aureus KCTC 1621 in presence of NaCl; format: functional
Method in brief: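 MIC by microdilution with 2 × 10⁶ CFU/ml S. aureus KCTC 1621 in LB medium supplemented with physiological salt: 150 mM NaCl, 1 mM MgCl₂ or 2.5 mM CaCl₂; growth inhibition endpoint as in the standard MIC assay.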

Escherichia coli [11] = assay: Induction of outer membrane permeabilization in Escherichia coli KCTC 1682 assessed as NPN uptake by spectrofluorophotometric analysis; format: functional
Method in brief: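 E. coli KCTC 1682 at OD600 0.05 in 5 mM HEPES pH 7.2 with 5 mM KCN; NPN 10 µM final, background fluorescence recorded (ex 350, em 420 nm). Peptide aliquots at various concentrations added and fluorescence followed over time until no further rise.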

Escherichia coli [12] = assay: Induction of inner membrane permeabilisation in Escherichia coli ML-35 assessed as ONPG hydrolysis up to 30 ug/ml by beta-galactosidase enzyme coupled spectrophotometric analysis; format: functional
Method in brief: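 E. coli ML-35 (constitutive cytoplasmic β-galactosidase, lactose permease-deficient) washed and resuspended to OD600 0.5 in 10 mM sodium phosphate pH 7.4, 100 mM NaCl, with 1.5 mM ONPG. o-Nitrophenol release tracked spectrophotometrically over time after peptide addition at various concentrations.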

Staphylococcus aureus [13] = assay: Induction of cytoplasmic membrane depolarization in Staphylococcus aureus KCTC 1621 assessed as loss of membrane potential after 1 hr by DiSC3(5) dye based fluorescence assay; format: functional
Staphylococcus aureus [14] = assay: Antimicrobial activity against Staphylococcus aureus KCTC 1621 assessed as cell membrane damage at 2 times MIC after 1 hr by transmission electron microscopy; format: functional
Method in brief: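 Bacteria at 2×10^7 CFU/mL in LB, washed three times in PBS. Peptide in PBS was added to a final 2 × MIC and incubated 1 h at 37 °C. Pelleted cells were resuspended in PBS, applied to glow-discharged carbon-film grids, negatively stained with 1% uranyl acetate for 1 min, and imaged by TEM at 120 kV.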

RAW264.7 [15] = assay: Antiinflammatory activity in mouse RAW264.7 cells assessed as inhibition of LPS-induced TNF-alpha production at 32 ug/mL preincubated with cells followed by LPS addition measured after 6 hrs by ELISA; format: functional
Method in brief: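 RAW264.7 cells seeded at 5 × 10⁴ cells/well, left overnight, then given peptide at 37 °C. Unbound peptide was washed off with PBS (five washes) before LPS (20 ng/mL) was added for 6 h at 37 °C. TNF-α in the samples was measured by mouse ELISA. Mean ± SEM of technical triplicates, one-way ANOVA with Bonferroni post-test.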

RAW264.7 [16] = assay: Antiinflammatory activity in mouse RAW264.7 cells assessed as inhibition of LPS-induced nitric oxide production at 16 ug/mL after 24 hrs by Griess method; format: functional; conditions: RAW264.7, 24 h
Method in brief: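 RAW264.7 macrophages (5×10^5 cells/mL) stimulated with LPS (20 ng/mL), with or without peptide, for 24 h. Supernatants were mixed 1:1 with Griess reagent (1% sulfanilamide, 0.1% naphthylethylenediamine, 2% phosphoric acid) for 10 min at room temperature, read at 540 nm, and quantified against an NaNO₂ standard curve. Mean ± SEM of technical triplicates, ANOVA with Bonferroni post-test.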

RAW264.7 [17] = assay: Antiinflammatory activity in mouse RAW264.7 cells assessed as inhibition of LPS-induced TNFalpha mRNA expression at 16 ug/mL after 3 hrs by RT-PCR method; format: functional, cell-based
Method in brief: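 RAW264.7 cells plated at 5×10^5 cells/well and cultured overnight. They were stimulated with 20 ng/mL LPS, with or without peptide, in DMEM with 10% bovine serum, for 3 h (TNF-α) or 6 h (iNOS). Total RNA was reverse-transcribed with oligo(dT)15 primers and amplified for 30 cycles (annealing 55 °C). mRNA was analysed by PCR.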

Staphylococcus aureus [18] = assay: Potency index, ratio of melittin MIC100 to compound MIC100 for methicillin resistant Staphylococcus aureus CCARM 3090; format: functional
Escherichia coli [19] = assay: Antimicrobial activity against Escherichia coli KCTC 1682 using 4 hrs trypsin incubated compound measured after overnight incubation by radial diffusion assay; format: functional
Method in brief: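 Radial diffusion: mid-log cells (2×10^6 CFU/ml in LB) in 0.7% agarose. Peptide stock (10 mg/mL) added to trypsin in PBS (0.2 µg/mL), 4 h at 37 °C, stopped by liquid-nitrogen freezing; 10 µL on paper discs on the plates, overnight at 37 °C. Clearance-zone diameters measured.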

For N=C(N)NCCC[C@H](NC(=O)c1nn(CCc2cccc3ccccc23)cc1NC(=O)[C@H](CCCNC(=N)N)NC(=O)c1nn(CCc2cccc3ccccc23)cc1N)C(N)=O, the MIC (Escherichia coli [1]) was 32 µg/mL (≈ 37.4 µM), the MIC (Staphylococcus aureus [2]) was 4 µg/mL (≈ 4.67 µM) and the Ratio (Pseudomonas aeruginosa [3]) was 8. The TI [4] was 53.9, the Activity (NIH3T3) was “Non-Toxic” and the MIC (Staphylococcus aureus [5]) was 8 µg/mL (≈ 9.35 µM). It also gave an MIC (Pseudomonas aeruginosa [6]) of 8 µg/mL (≈ 9.35 µM), an MIC (Enterococcus faecium [7]) of 8 µg/mL (≈ 9.35 µM) and a Ratio (Enterococcus faecium [8]) of 2. The MIC (Escherichia coli [9]) was 32 µg/mL, the MIC (Staphylococcus aureus [10]) was 4 µg/mL and the Activity (Escherichia coli [11]) was “Dose-dependent effect”. The Activity (Escherichia coli [12]) was “Active”, the Activity (Staphylococcus aureus [13]) was “Active” and the Activity (Staphylococcus aureus [14]) was “Active”. The inhibition at 32 µg/mL (RAW264.7 [15]) was over 50%, the inhibition at 16 µg/mL (RAW264.7 [16]) was over 85% and the inhibition (RAW264.7 [17]) was “Active”. For the same molecule, the Ratio (Staphylococcus aureus [18]) was 2 - 4 and the Activity (Escherichia coli [19]) was “Active”.
